Measurements from ChEMBL document CHEMBL2417474, “Synthesis, antiproliferative and anti-inflammatory activities of some novel 6-aryl-2-(p-(methanesulfonyl)phenyl)-4,5-dihydropyridazi-3(2H)-ones” (Eur J Med Chem, 2013).

Key:
Assay type in all cases: functional
OVCAR-3 = experiment: Growth inhibition of human OVCAR3 cells assessed as cell growth at 10 uM after 48 hrs by sulforhodamine B assay; settings: OVCAR-3, 48 h, read-out: Activity
SK-OV-3 = experiment: Growth inhibition of human SKOV3 cells after 48 hrs by sulforhodamine B assay; settings: SK-OV-3, 48 h
Summary of the method: (§1)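 NCI 60-cell-line panel. Cells were grown in medium with 5% fetal calf serum and 2 mM L-glutamine, then preincubated 24 h in plates. Compounds were added from DMSO at five 10-fold concentrations from 100 to 0.01 µM and left on cells continuously for 48 h. Cell growth was read by sulforhodamine B protein stain. GI50 is the concentration that halves net protein increase relative to control cells.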

Malme-3M = experiment: Growth inhibition of human MALME-3M cells after 48 hrs by sulforhodamine B assay
Summary of the method: (§2)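 NCI 60-cell-line panel grown in RPMI-type medium with 5% fetal calf serum and 2 mM L-glutamine. Cells preincubated 24 h, then exposed continuously for 48 h to compound in DMSO at 10^-4 to 10^-8 M (five 10-fold levels). Growth read by SRB protein stain. GI50 is the concentration giving a 50% reduction in net protein increase relative to control cells.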

HCT-116 = experiment: Growth inhibition of human HCT116 cells after 48 hrs by sulforhodamine B assay; settings: HCT-116, 48 h; summary of the method: as §2
NCI-H23 = experiment: Growth inhibition of human NCI-H23 cells after 48 hrs by sulforhodamine B assay; settings: NCI-H23, 48 h; summary of the method: as §1
CAKI-1 = experiment: Growth inhibition of human CAKI-1 cells after 48 hrs by sulforhodamine B assay; settings: CAKI-1, 48 h; summary of the method: as §2
SN12C [1] = experiment: Growth inhibition of human SN12C cells after 48 hrs by sulforhodamine B assay
Summary of the method: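 Part of the NCI 60-cell-line panel. Cells were grown in 1640 medium with 5% fetal calf serum and 2 mM L-glutamine, then preincubated 24 h before compound was added. Compounds in DMSO were tested at five concentrations (100, 10, 1, 0.1, 0.01 µM) with 48 h continuous exposure. Read-out was SRB protein staining; GI50 is the concentration halving the net protein increase versus control.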

BT-549 = experiment: Growth inhibition of human BT549 cells after 48 hrs by sulforhodamine B assay; settings: BT-549, 48 h; summary of the method: as §2
HT-29 = experiment: Growth inhibition of human HT-29 cells assessed as cell growth at 10 uM after 48 hrs by sulforhodamine B assay; settings: HT-29, 48 h, read-out: Activity
UACC-62 = experiment: Growth inhibition of human UACC62 cells after 48 hrs by sulforhodamine B assay; settings: UACC-62, 48 h
Summary of the method: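 NCI 60-line panel. Cells were grown in medium with 5% fetal calf serum and 2 mM L-glutamine and preincubated 24 h in plates. Compound in DMSO was added at 10^-4 to 10^-8 M (five 10-fold levels), with continuous exposure for 48 h. Growth was read by SRB protein staining. GI50 is the concentration giving 50% reduction in net protein increase versus control cells.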

MOLT-4 [2] = experiment: Growth inhibition of human MOLT4 cells after 48 hrs by sulforhodamine B assay; settings: MOLT-4, 48 h; summary of the method: as §1
UO-31 = experiment: Growth inhibition of human UO31 cells assessed as cell growth at 10 uM after 48 hrs by sulforhodamine B assay; settings: UO-31, 48 h, read-out: Activity
Summary of the method: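 Single-dose NCI screen. Tumor lines were cultured in medium with 5% fetal calf serum and 2 mM L-glutamine, preincubated 24 h, then given compound in DMSO. After 48 h continuous exposure, cell growth was estimated by sulforhodamine B protein assay.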

NCI-H226 = experiment: Growth inhibition of human NCI-H226 cells assessed as cell growth at 10 uM after 48 hrs by sulforhodamine B assay; settings: NCI-H226, 48 h, read-out: Activity
SF-539 = experiment: Growth inhibition of human SF539 cells assessed as cell growth at 10 uM after 48 hrs by sulforhodamine B assay; settings: SF-539, 48 h, read-out: Activity
HOP-62 = experiment: Growth inhibition of human HOP62 cells after 48 hrs by sulforhodamine B assay; settings: HOP-62, 48 h; summary of the method: as §2
MDA-MB-231 = experiment: Growth inhibition of human MDA-MB-231 cells assessed as cell growth at 10 uM after 48 hrs by sulforhodamine B assay; settings: MDA-MB-231, 48 h, read-out: Activity
IGROV-1 = experiment: Growth inhibition of human IGROV1 cells after 48 hrs by sulforhodamine B assay; settings: IGROV-1, 48 h; summary of the method: as §2
MDA-MB-435 = experiment: Growth inhibition of human MDA-MB-435 cells after 48 hrs by sulforhodamine B assay; settings: MDA-MB-435, 48 h; summary of the method: as §1
NCI-H522 = experiment: Growth inhibition of human NCI-H522 cells after 48 hrs by sulforhodamine B assay; settings: NCI-H522, 48 h; summary of the method: as §1
Rattus norvegicus = experiment: Antiinflammatory activity in Wistar rat assessed as inhibition of carrageenan-induced paw edema at 0.05 mmol/kg, po administered 30 mins prior challenge measured after 5 hrs
Summary of the method: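 Wistar rats of either sex, 150–175 g, fasted 16 h, 6 per group. Dosed orally at 0.05 mmol/kg, suspended in 1% CMC in water (10 ml/kg). 30 min later, 0.1 ml of 1% carrageenan in saline injected subplantar into the left hind paw. Paw volume read by plethysmometer at 0, 3 and 5 h. % inhibition = (1 − Vt/Vc) × 100 against the vehicle group.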

COLO 205 = experiment: Growth inhibition of human COLO205 cells after 48 hrs by sulforhodamine B assay; settings: COLO 205, 48 h; summary of the method: as §2
SF-268 = experiment: Growth inhibition of human SF268 cells after 48 hrs by sulforhodamine B assay; settings: SF-268, 48 h; summary of the method: as §1
SN12C [3] = experiment: Growth inhibition of human SN12C cells assessed as cell growth at 10 uM after 48 hrs by sulforhodamine B assay; settings: read-out: Activity
MOLT-4 [4] = experiment: Growth inhibition of human MOLT4 cells assessed as cell growth at 10 uM after 48 hrs by sulforhodamine B assay; settings: MOLT-4, 48 h, read-out: Activity
M14 = experiment: Growth inhibition of human M14 cells assessed as cell growth at 10 uM after 48 hrs by sulforhodamine B assay; settings: M14, 48 h, read-out: Activity
DU-145 = experiment: Growth inhibition of human DU145 cells assessed as cell growth at 10 uM after 48 hrs by sulforhodamine B assay; settings: DU-145, 48 h, read-out: Activity
[5] = read-out: LC50 (the source's name)

CCc1ccc(C2=NN(c3ccc(S(C)(=O)=O)cc3)C(=O)CC2)cc1
growth at 10 µM (OVCAR-3): -13.6%
GI50 (SK-OV-3): 2.44 µM
LC50 (SK-OV-3): > 100 µM
TGI (SK-OV-3): 19.6 µM
GI50 (Malme-3M): 6.8 µM
TGI (Malme-3M): > 67.6 µM
CC50 (Malme-3M; [5]): > 100 µM
GI50 (HCT-116): 0.73 µM
LC50 (concentration killing 50% of cells) (HCT-116): > 100 µM
TGI (HCT-116): > 100 µM
GI50 (NCI-H23): 3.19 µM
TGI (NCI-H23): > 100 µM
CC50 (NCI-H23; [5]): > 100 µM
GI50 (CAKI-1): 1 µM
LC50 (lethal concentration, 50% cell kill) (CAKI-1): > 100 µM
TGI (CAKI-1): 8.22 µM
GI50 (SN12C [1]): 4.81 µM
LC50 (SN12C [1]): > 100 µM
TGI (SN12C [1]): > 100 µM
GI50 (BT-549): 0.96 µM
TGI (BT-549): 35.6 µM
CC50 (BT-549; [5]): > 100 µM
growth at 10 µM (HT-29): 11.5%
GI50 (UACC-62): 0.78 µM
LC50 (50% net cell kill concentration) (UACC-62): > 100 µM
TGI (UACC-62): > 100 µM
GI50 (MOLT-4 [2]): 3.52 µM
LC50 (MOLT-4 [2]): > 100 µM
TGI (MOLT-4 [2]): 6.75 µM
growth at 10 µM (UO-31): 33.3%
growth at 10 µM (NCI-H226): 69.1%
growth at 10 µM (SF-539): 15.1%
GI50 (HOP-62): 4.3 µM
TGI (HOP-62): > 100 µM
CC50 (HOP-62; [5]): > 100 µM
growth at 10 µM (MDA-MB-231): 55.5%
GI50 (IGROV-1): 1.48 µM
LC50 (IGROV-1): > 100 µM
TGI (IGROV-1): 55.2 µM
GI50 (MDA-MB-435): 0.22 µM
LC50 (concentration killing 50% of starting cells) (MDA-MB-435): > 100 µM
TGI (MDA-MB-435): 0.74 µM
GI50 (NCI-H522): 0.33 µM
LC50 (concentration killing 50% of starting cells) (NCI-H522): > 100 µM
TGI (NCI-H522): 8.37 µM
inhibition in vivo at 50 µmol/kg (Rattus norvegicus): 65.7%
GI50 (COLO 205): 1.02 µM
TGI (COLO 205): 12.6 µM
CC50 (COLO 205; [5]): 83.8 µM
GI50 (SF-268): 6.99 µM
TGI (SF-268): > 100 µM
CC50 (SF-268; [5]): > 100 µM
growth at 10 µM (SN12C [3]): 31.4%
growth at 10 µM (MOLT-4 [4]): 15.3%
growth at 10 µM (M14): 5.99%
growth at 10 µM (DU-145): 21.4%
